Compound activity (PubChem)
In the library only some 2.3% were active in any assay of this set; here they are far more common.
SKN-1 block = inhibitors of C. elegans SKN-1; C. elegans VP596 Pgst-4::GFP/RFP ratio, acrylamide-induced, 24 h; inhibition, % at 21.8 µM; 360,000 compounds, 0.49% hits;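 active = interference check ratio from 0.5 to 1.5 plus GFP to RFP signal ratio inhibition reaching or exceeding a fixed threshold, cut at about 30% in these data, passing the limit was not always enough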
Rpn11 inh = blocks the human proteasome subunit Rpn11. human 26S proteasome, Ub4-pepOG fluorescence polarization; 20S core pre-blocked with epoxomicin. inhibition, % at 20 µM. 360,000 compounds, 0.59% hits. AID 588493;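 active = inhibition at 20 µM, scaled to each plate's controls, above about 33%, limit read from the data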
SUMO1 PPI mod = modulators of human SUMO1-mediated protein-protein interactions; 360,000 compounds, 0.33% hits; SUMO1 binding to a labelled peptide, TR-FRET, 1 h; P63165; inhibition, % at 20 µM; in the data active = inhibition above about 37%
MT1-MMP act inh = inhibitors of human MT1-MMP activation; P50281; HT1080 RFP-PRO-GFP cells, GFP/RFP ratio fluorescence, overnight; percent of plate control window, DMSO zero; 360,000 compounds, 0.061% hits; GFP/RFP ratio change, % at 20 µM;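 active = GFP/RFP ratio change of at least 30% with cell ATP level not reduced by more than half and red fluorescence within 50% of control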
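Assay system: HT1080 cells carrying an RFP-PRO-GFP reporter | Dosing: Single dose of 20 µM compound, 1% DMSO final | Incubation: Cells overnight before dosing, compound overnight, 37 °C, 5% CO2 | Evaluation: GFP/RFP fluorescence ratio | Control set: DMSO and RFP-L50D-GFP cell wells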
CSN deneddyl inh = CSN deneddylation inhibition | 360,000 compounds, 0.38% hits | Purified CSN, SCF-Nedd8-OG deneddylation, fluorescence polarization | inhibition, % at 12.5 µM;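 active = pattern-corrected inhibition above about 35%, with an unprinted fluorescence ratio check between 0.5 and 1.5, limit read from the data, passing the limit was not always enough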;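 also: 0% = enzyme with substrate and 100% = substrate without enzyme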
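Assay system: HEK293T-derived human Csn5 enzyme; quantity: 0.24 nM enzyme; medium: Tris/NaCl/DTT buffer, pH 7.5; also added: substrate SCFSkp2-Nedd8OG, 10 nM; doses: 12.5 µM compound; schedule: 90 min reaction at room temperature; signal: FP; read-out: % inhibition of substrate cleavage by Csn5; benchmarks: substrate-only high control, full reaction low control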
DNMT1 inh = inhibitors of human DNMT1. 360,000 compounds, 0.83% hits. P26358. AID 588458. DNMT1 molecular beacon, Hinp1I cleavage, fluorescence. inhibition (reported as % activation of signal), % at 10 µM
DNMT1 interf DR = beacon fluorescence artifact, dose response counter-screen. shares compounds with DNMT1 inh. molecular beacon fluorescence, spectral interference counter-screen. IC50, µM. 200 tested, under 10 active. AID 602382; call rule not given here
DNMT1 confirm = DNMT1 inhibition confirmation, single concentration | shares compounds with DNMT1 inh | DNMT1 molecular beacon HinP1I cleavage, fluorescence | inhibition, % at 10 µM | 2,300 compounds, 8% hits | AID 602385;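 active = average inhibition of at least 30% in the single-concentration confirmation test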
DNMT1 interf = shows spectral interference in the DNMT1 beacon assay. shares compounds with DNMT1 inh. DNMT1 molecular beacon spectral interference counterscreen, fluorescence 485/520. activation (fluorescence interference), % at 10 µM. 2,300 compounds, 1% hits. AID 602387;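 active = activation of at least 30% at 10 µM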;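 also: DNMT1 catalytic domain with a HinP1I cleavage step and a FAM/dabcyl DNA beacon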
Rpn11 inh conf = Rpn11 inhibition confirmation, single concentration | shares compounds with Rpn11 inh | purified human 26S proteasome, Ub4-pepOG fluorescence polarization; proteasome pretreated with epoxomicin | inhibition, % at 20 µM | 1,900 compounds, 29% hits | AID 602318; in the data active = inhibition above about 40%
MMP-2 counter-1 = MMP-2 (human) inhibition counter-screen | inhibition, % at 20 µM | recombinant MMP-2, FRET peptide cleavage fluorescence | shares compounds with Rpn11 inh | 1,900 compounds, 4% hits; in the data active = inhibition above about 40%;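 also: human MMP-2 activated beforehand with APMA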
Target sequence (P08253 whole entry, looked up): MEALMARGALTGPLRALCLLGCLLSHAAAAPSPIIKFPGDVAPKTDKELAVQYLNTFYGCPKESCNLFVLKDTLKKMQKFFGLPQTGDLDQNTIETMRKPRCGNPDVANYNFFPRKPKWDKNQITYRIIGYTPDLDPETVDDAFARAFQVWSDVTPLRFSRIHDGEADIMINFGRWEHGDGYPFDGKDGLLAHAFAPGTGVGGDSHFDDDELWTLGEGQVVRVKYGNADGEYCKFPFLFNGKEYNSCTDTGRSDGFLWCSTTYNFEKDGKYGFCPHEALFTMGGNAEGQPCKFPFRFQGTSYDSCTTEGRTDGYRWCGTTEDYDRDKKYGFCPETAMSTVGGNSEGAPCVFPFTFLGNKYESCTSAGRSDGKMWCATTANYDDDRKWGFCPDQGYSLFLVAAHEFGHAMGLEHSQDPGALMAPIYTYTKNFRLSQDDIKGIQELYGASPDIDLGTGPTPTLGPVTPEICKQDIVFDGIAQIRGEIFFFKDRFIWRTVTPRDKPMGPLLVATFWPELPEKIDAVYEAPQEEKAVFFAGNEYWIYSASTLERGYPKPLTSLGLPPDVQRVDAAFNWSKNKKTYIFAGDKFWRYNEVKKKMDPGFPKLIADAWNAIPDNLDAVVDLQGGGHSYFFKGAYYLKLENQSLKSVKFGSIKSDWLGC
Thrombin inh = blocks bovine thrombin, flagging nonselective RPN11 hits | AID 602333 | inhibition, % at 20 µM | 1,900 compounds, 13% hits | shares compounds with Rpn11 inh | bovine thrombin cleavage of Ub4-pepOG, fluorescence polarization;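 active = mean inhibition at least 40% at 20 µM, or signal 3 deviations below plate average, so some actives read negative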;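 also: plate controls were thrombin with DMSO for no effect and buffer wells lacking thrombin for full effect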
CSN deneddyl val = validation of inhibitors of human CSN-mediated cullin deneddylation; AID 720654; 540 compounds, 62% hits; shares compounds with CSN deneddyl inh; Csn5 deneddylation of SCF-Nedd8OG, fluorescence polarization, 90 min; inhibition, % at 16.6 µM;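 also: 0% = DMSO with enzyme and 100% = no enzyme wells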
MMP-2 counter-2 = MMP-2 (human) inhibition, counter-screen for CSN hits; shares compounds with CSN deneddyl inh; 540 compounds, 33% hits; recombinant MMP-2, FRET substrate fluorescence, 60 min; AID 720655; inhibition, % at 16.6 µM;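 active = corrected plate-normalized z-score of 5 or more, or -5 or less, or inhibition of 15% or more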;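 also: plate controls were DMSO wells with enzyme for no effect and buffer wells lacking MMP-2 for full effect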
Thrombin cntr = blocks bovine thrombin in a CSN deneddylation counter-screen; AID 720656; shares compounds with CSN deneddyl inh; bovine thrombin cleavage of Ub4-pepOG, fluorescence polarization; 540 compounds, 49% hits; inhibition, % at 16.6 µM;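 active = inhibition at or above a set limit, with a fluorescence interference ratio between 0.5 and a set maximum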
* = called active by the depositor; . = no result given; + = active, no number. Rule as the data show it, unless noted: active = inhibition above about 50%; inactive = the rest.

SMILES	SKN-1 block	Rpn11 inh	SUMO1 PPI mod	MT1-MMP act inh	CSN deneddyl inh	DNMT1 inh	Rpn11 inh conf	MMP-2 counter-1	Thrombin inh	others
CC1(C)N=C(N)N=C(N)N1c1ccc(CCCCc2ccccc2)cc1	-12	-6	-36	7	3	-3	.	.	.
CC1(C(=O)NS(=O)(=O)c2cccc(F)c2)CCN1C(=O)CC1CCCCC1 (stereo not drawn)	-3	-3	3	0	-2	-2	.	.	.
c1ccc(-c2csc(N3CCOCC3)n2)cc1	19	2	-4	-2	2	-3	.	.	.
S=c1[nH]nc(-c2cc(-c3ccccc3)n[nH]2)n1/N=C/c1ccc(Cl)c(Cl)c1	15	58*	98*	6	72*	83*	55*	15	-15	DNMT1 confirm=9;DNMT1 interf=0
Cc1cc(Cl)ccc1Oc1ccc(C(N)=O)cc1[N+](=O)[O-]	-6	0	-8	3	-7	-1	.	.	.
COc1ccccc1/C=c1\sc2nc(-c3ccco3)nn2c1=O	12	15	26	-7	38*	106*	.	.	.	DNMT1 confirm=4;DNMT1 interf=2;CSN deneddyl val=86*;MMP-2 counter-2=4;Thrombin cntr=6
CCOc1ccc(NC(=S)Nc2ccc3nsnc3c2)cc1	1	4	50*	0	44*	85*	.	.	.	DNMT1 confirm=-1;DNMT1 interf=-2;CSN deneddyl val=95*;MMP-2 counter-2=35*;Thrombin cntr=-24
O=C1NC(=Nc2ccc3ccccc3c2)S/C1=C/c1ccco1	9	40*	3	-3	67*	67*	25	-21	16	DNMT1 confirm=3;DNMT1 interf=-2;CSN deneddyl val=85*;MMP-2 counter-2=4;Thrombin cntr=18*
CCC1CCCCN1CCCn1c(=S)[nH]c2ccccc2c1=O (stereo not drawn)	15	72*	-1	1	0	-3	-2	-6	-9
COCc1cc(=O)n2[nH]c(N)nc2n1	-3	2	6	2	5	6	.	.	.
Brc1ccc(C2=Nn3c(nnc3-c3cccnc3)SC2)s1	0	67*	-8	1	94*	62*	1	-36	-9	DNMT1 confirm=0;DNMT1 interf=-5
CS(=O)(=O)N1CCN(c2nc3ccc(Cl)cc3s2)CC1	-1	0	-1	2	1	2	.	.	.
CSc1ccc(C2C(C#N)=C(N)Oc3c2ccc(=O)c2c(C)oc(C)c32)cc1 (stereo not drawn)	5	.	22	-80	49*	74*	.	.	.	DNMT1 confirm=4;DNMT1 interf=6;CSN deneddyl val=95*;MMP-2 counter-2=4;Thrombin cntr=15
COc1ccc(NC(=O)CCC(=O)N(Cc2ccc(OC)c(OC)c2)c2nccs2)c(OC)c1	-1	1	2	2	-4	-4	.	.	.
COc1cccc(CNc2nc3cc(-c4cccc(C(F)(F)F)c4)sc3c(=O)n2C)c1	17	-3	-7	4	0	-2	.	.	.
CCc1ccc(NC(=O)CCc2nc3sc4c(c3c(=O)[nH]2)CCCC4)cc1	16	40*	-2	-7	2	21	55*	4	34
Cc1ccc(C(=O)OCC(=O)Nc2ccc3[nH]c(=O)[nH]c3c2)cc1S(=O)(=O)N1CCOCC1	-8	-2	7	5	3	0	.	.	.
COc1ccccc1Nc1cc2cc(Br)ccc2c(=O)[nH]1	3	3	23	-11	53*	69*	.	.	.	DNMT1 confirm=0;DNMT1 interf=3;CSN deneddyl val=70*;MMP-2 counter-2=10;Thrombin cntr=-25
CCOC(=O)c1ccc2ncc(C(=O)OCC)c(NCCN(C)C)c2c1	-29	-124	-4	-14	-73	9	.	.	.
COc1ccccc1CNC(=O)COC(=O)c1cc(-c2ccco2)nc2ccccc12	14	19	13	-18	49*	100*	.	.	.	DNMT1 interf DR=>99;DNMT1 confirm=27;DNMT1 interf=2;MMP-2 counter-2=12;Thrombin cntr=6
Cn1nc(NC(=O)C(F)(F)F)c2ncc(-c3ccccc3)nc21	11	3	-17	2	3	10	.	.	.
CCN1CCc2nc(NC(=O)C(c3ccccc3)c3ccccc3)sc2C1	15	43*	-16	-3	5	63*	10	-19	-3	DNMT1 confirm=1;DNMT1 interf=4
O=C(Nc1sc2c(c1C(=O)O)CCCC2)C(=O)N1CCOCC1	4	13	-3	-2	2	-3	.	.	.
COC(=O)c1c(NC(=O)COC(=O)c2ccc(NC(=O)CC#N)cc2)sc2c1CCCCC2	19	96*	71*	-5	57*	103*	106*	19	33	DNMT1 interf DR=>99;DNMT1 confirm=27;DNMT1 interf=-3;CSN deneddyl val=42;MMP-2 counter-2=7;Thrombin cntr=13
COc1cc(C23CCCN(CCC(C(C)(C)C)C2)C32OCCO2)cc(OC)c1OC (stereo not drawn)	-27	.	5	-2	-9	.	.	.	.
CCOc1cc(/C=C/C(=O)c2ccc(OC)c(CN3CCOCC3)c2)cc(Br)c1O	13	68*	-14	-101	21	-6	72*	2	80*
CCCN(CC(=O)Nc1cc(C)on1)S(=O)(=O)c1cccc(C(F)(F)F)c1	1	35*	1	9	1	2	-5	21	1
N#C/C(=C(/O)COC(=O)COc1cccc(Br)c1)c1nc2ccccc2[nH]1	-6	42*	2	-8	2	-5	37	-12	25
COc1ccc(N=C2NC(=O)/C(=C\C=C\c3ccco3)S2)cc1	0	1	24	0	46*	80*	.	.	.	DNMT1 confirm=3;DNMT1 interf=-4;CSN deneddyl val=84*;MMP-2 counter-2=14;Thrombin cntr=4
